Publication PMC2843942 (Journal of the American Chemical Society, 2010)
Where two headings read alike, the source gives them in different places.

Legend:
GST-LSD1 [1] = target: T1, GST-LSD1 (Homo sapiens, UniProt O60341); details: cited from earlier work; for inactivation of LSD1: result in words
GST-LSD1 [2] = target: T1, GST-LSD1; test: peroxidase-coupled assay; assay type: biochemical; details: for k(inact): 185 nM GST-LSD1, Kitz-Wilson analysis; for KI (inactivation): 185 nM GST-LSD1, 240 µM substrate, extrapolated to zero substrate, Kitz-Wilson; for time-dependent inactivation of LSD1: result in words
GST-LSD1 [3] = target: T1, GST-LSD1; details: 500 µM phenelzine, 30 min preincubation, 10 µM substrate
[4] = system: TSHalpha luciferase reporter in α-23 cells derived from GH3 cells; details: 10 µM phenelzine, 24 hours, with or without 0.1 µM T3
[5] = system: methylation of Lys-4 of histone H3 in α-23 cells; details: 10 µM phenelzine, one hour, ChIP
GST-LSD1 (aa 171-852) [6] = target: GST-LSD1 (aa 171-852) (UniProt O60341); test: enzyme inactivation kinetics
GST-LSD1 [7] = target: T1, GST-LSD1; test: Amplex Red horseradish peroxidase coupled assay detecting H2O2; assay type: biochemical
Procedure, shortened: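 Human GST-LSD1 (aa 171–852) from E. coli, at 25 nM, in 50 mM HEPES pH 7.5 with 0.1 mM Amplex Red and 0.76 µM horseradish peroxidase. Dimethyl-Lys-4 H3-21 substrate started 150 µL reactions, aerobic, at 25 °C. For inactivation, test compound and substrate (600 µM final) were added together. H2O2 was followed at 571 nm (ε 52,000 M−1 cm−1) from initial velocities.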

GST-LSD1 (aa 171-852) [8] = target: GST-LSD1 (aa 171-852) (UniProt O60341); test: enzyme inhibition kinetics
[9] = 25 nM LSD1, 600 µM substrate, Amplex Red

Compound: C#CCN(C)Cc1ccccc1 [pargyline, reference compound]
- inactivation of LSD1 (GST-LSD1 [1]): failed in subsequent studies to appreciably inactivate LSD1

Compound: NNCCc1ccccc1 [phenelzine, phenethylhydrazine]
- k(inact) (GST-LSD1 [2]): 0.955 ± 0.085 min⁻¹
- demethylation of H3-21 dimethyl-Lys substrate peptide by treated LSD1 (GST-LSD1 [3]): unable to induce loss of a methyl group
- luciferase activity of TSHalpha reporter [4]: increases luciferase activity both in the absence and presence of T3
- mono and dimethylation of Lys-4 H3 at TSHalpha reporter region [5]: enhanced
- trimethylation level of Lys-4 H3 at TSHalpha reporter region [5]: unaffected

Compound: cis-3-chloroallyl-Lys-4 H3-21 (3) (from UniProt P68431 2-22) (peptide)
- Ki(inact) (GST-LSD1 (aa 171-852) [6]): 0.955 µM

Compound: cis-3-chloroallyl-Lys-4 H3-21 [compound 3]
- kinact/Ki(inact) fold difference from peptide 2 (GST-LSD1 [2]): ≤ 5 fold
- KI (inactivation) (GST-LSD1 [2]): 955 ± 150 nM
- k(inact) (GST-LSD1 [2]): 0.545 ± 0.038 min⁻¹
- time-dependent inactivation of LSD1 (GST-LSD1 [2]): time- and concentration-dependent inactivation

Compound: dimethyl-Lys-4 H3-21 [reference compound]
- kcat (GST-LSD1 [2]; GST-LSD1 with this substrate, 185 nM enzyme): 4.5 ± 0.1 min⁻¹
- Km (GST-LSD1 [2]; substrate of GST-LSD1, 185 nM enzyme, pH 7.5, 25 °C): 21 ± 2 µM
- kcat (GST-LSD1 [7]; GST-LSD1 with this substrate, 25 nM enzyme, Amplex Red): 3.5 ± 0.2 min⁻¹
- Km (GST-LSD1 [7]; substrate of GST-LSD1, 25 nM enzyme, Amplex Red): 20 ± 3 µM

Compound: endo-cyclopropyl-Lys-4 H3-21 (7) (from UniProt P68431 2-22) (peptide)
- Ki (GST-LSD1 (aa 171-852) [8]): 6.11 µM

Compound: endo-dimethylcyclopropyl-Lys-4 H3-21 (8) (from UniProt P68431 2-22) (peptide)
- Ki (GST-LSD1 (aa 171-852) [8]): 24.2 µM

Compound: exo-cyclopropyl-Lys-4 H3-21 [compound 6]
- inactivation of LSD1 (GST-LSD1 [1]): did not inactivate LSD1
- Ki (GST-LSD1 [1]; reversible inhibitor, estimated, obtained previously): 2700 ± 740 nM

Compound: hydrazino-Lys-4 H3-21 (18) (from UniProt P68431 2-22) (peptide)
- Ki(inact) (GST-LSD1 (aa 171-852) [6]): 0.00435 µM

Compound: hydrazino-Lys-4 H3-21 [compound 18]
- time-dependent inactivation of LSD1 (GST-LSD1 [2]): highly potent time-dependent inhibitor
- fold more efficient in inhibiting demethylation than propargylamine-H3 derivatives (GST-LSD1 [7]): more than 20 fold
- KI (inactivation) (GST-LSD1 [7]; [9]): 4.35 ± 0.86 nM
- k(inact) (GST-LSD1 [7]; [9]): 0.247 ± 0.018 min⁻¹
- fold more potent than 2 as LSD1 inactivator (GST-LSD1 [7]; versus N-methylpropargylamine peptide 2): approximately 25 fold

Compound: propargyl-Lys-4 H3-21 [compound 1]
- KI (inactivation) (GST-LSD1 [1]; obtained previously): 775 ± 160 nM
- k(inact) (GST-LSD1 [1]; obtained previously): 0.304 ± 0.033 min⁻¹

Compound: trans-3-chloroallyl-Lys-4 H3-21 (4) (from UniProt P68431 2-22) (peptide)
- Ki(inact) (GST-LSD1 (aa 171-852) [6]): 0.763 µM

Compound: trans-3-chloroallyl-Lys-4 H3-21 [compound 4]
- KI (inactivation) (GST-LSD1 [2]): 763 ± 120 nM
- k(inact) (GST-LSD1 [2]): 0.128 ± 0.0087 min⁻¹
- time-dependent inactivation of LSD1 (GST-LSD1 [2]): time- and concentration-dependent inactivation
